Measured values taken from ChEMBL document CHEMBL4177655, “Synthesis and biological evaluation of Santacruzamate-A based analogues” (Bioorg Med Chem, 2017).
pIC50: −log10 of the molar value. The source made the active and inactive calls. No cut-off for these calls is given here.

Key:
HCT-116 [1] = assay: Antiproliferative activity against human HCT116 cells after 24 hrs by MTT assay; format: functional, cell-based; details: HCT-116, 24 h
HCT-116 [2] = assay: Antiproliferative activity against human HCT116 cells after 48 hrs by MTT assay; format: functional, cell-based; details: HCT-116, 48 h
HCT-116 [3] = assay: Antiproliferative activity against human HCT116 cells after 72 hrs by MTT assay; format: functional, cell-based; details: HCT-116, 72 h
[4] = target: T1, Protein deacetylase HDAC6 (Homo sapiens) (UniProt Q9UBN7); assay: Inhibition of full-length recombinant HDAC6 (unknown origin) expressed in baculovirus infected Sf9 insect cells measured every 5 mins by fluorescence assay
T1 sequence (whole entry): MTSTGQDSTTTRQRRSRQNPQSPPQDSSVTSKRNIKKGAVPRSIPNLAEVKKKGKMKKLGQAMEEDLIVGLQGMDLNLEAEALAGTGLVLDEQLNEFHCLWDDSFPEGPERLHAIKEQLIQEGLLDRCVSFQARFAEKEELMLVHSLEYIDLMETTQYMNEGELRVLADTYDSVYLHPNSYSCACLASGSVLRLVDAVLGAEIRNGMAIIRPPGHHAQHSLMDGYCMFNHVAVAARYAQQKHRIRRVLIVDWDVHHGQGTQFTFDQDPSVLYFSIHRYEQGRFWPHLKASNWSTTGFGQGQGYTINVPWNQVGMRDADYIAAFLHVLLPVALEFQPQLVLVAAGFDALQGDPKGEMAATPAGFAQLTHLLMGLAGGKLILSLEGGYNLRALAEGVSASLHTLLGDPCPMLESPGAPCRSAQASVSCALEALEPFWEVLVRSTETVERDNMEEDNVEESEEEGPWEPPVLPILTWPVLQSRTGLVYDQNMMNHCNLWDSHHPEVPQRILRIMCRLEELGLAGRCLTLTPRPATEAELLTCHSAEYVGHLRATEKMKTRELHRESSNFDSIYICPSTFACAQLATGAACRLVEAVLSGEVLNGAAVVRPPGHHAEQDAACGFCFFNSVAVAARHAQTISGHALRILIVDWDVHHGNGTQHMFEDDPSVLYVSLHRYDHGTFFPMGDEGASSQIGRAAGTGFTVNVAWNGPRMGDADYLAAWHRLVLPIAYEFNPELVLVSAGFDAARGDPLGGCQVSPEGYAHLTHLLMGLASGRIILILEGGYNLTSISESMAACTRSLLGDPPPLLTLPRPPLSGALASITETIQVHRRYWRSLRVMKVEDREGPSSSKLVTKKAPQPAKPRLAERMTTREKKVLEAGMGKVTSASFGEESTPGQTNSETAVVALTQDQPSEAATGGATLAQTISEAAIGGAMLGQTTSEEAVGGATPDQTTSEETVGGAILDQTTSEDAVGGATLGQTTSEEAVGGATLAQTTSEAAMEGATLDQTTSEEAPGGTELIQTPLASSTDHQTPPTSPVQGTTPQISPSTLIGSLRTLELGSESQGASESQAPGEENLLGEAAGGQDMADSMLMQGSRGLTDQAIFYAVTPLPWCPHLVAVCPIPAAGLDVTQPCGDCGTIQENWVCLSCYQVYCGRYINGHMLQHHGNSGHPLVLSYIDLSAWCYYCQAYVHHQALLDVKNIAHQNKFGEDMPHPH

[5] = target: T2, Histone deacetylase 8 (Homo sapiens) (UniProt Q9BY41); assay: Inhibition of human full-length recombinant C-termianl His-tagged HDAC8 expressed in baculovirus infected Sf9 insect cells measured every 5 mins by fluorescence assay
T2 sequence (whole entry): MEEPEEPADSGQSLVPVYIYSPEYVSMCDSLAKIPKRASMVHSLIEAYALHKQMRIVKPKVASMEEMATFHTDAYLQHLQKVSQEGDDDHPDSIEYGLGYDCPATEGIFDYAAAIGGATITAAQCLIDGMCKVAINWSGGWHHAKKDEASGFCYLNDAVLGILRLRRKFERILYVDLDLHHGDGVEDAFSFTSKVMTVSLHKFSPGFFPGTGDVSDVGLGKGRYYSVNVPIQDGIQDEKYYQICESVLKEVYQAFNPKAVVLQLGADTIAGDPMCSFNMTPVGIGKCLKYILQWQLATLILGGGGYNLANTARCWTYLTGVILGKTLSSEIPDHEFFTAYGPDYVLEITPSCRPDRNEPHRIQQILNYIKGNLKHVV

[6] = target: Histone deacetylase 2 (Homo sapiens) (UniProt Q92769); assay: Inhibition of full-length human recombinant HDAC2 expressed in baculovirus infected Sf9 insect cells preincubated for 16 hrs measured every 5 mins by fluorescence assay
Histone deacetylase 2 (Homo sapiens), sequence (Q92769 whole entry): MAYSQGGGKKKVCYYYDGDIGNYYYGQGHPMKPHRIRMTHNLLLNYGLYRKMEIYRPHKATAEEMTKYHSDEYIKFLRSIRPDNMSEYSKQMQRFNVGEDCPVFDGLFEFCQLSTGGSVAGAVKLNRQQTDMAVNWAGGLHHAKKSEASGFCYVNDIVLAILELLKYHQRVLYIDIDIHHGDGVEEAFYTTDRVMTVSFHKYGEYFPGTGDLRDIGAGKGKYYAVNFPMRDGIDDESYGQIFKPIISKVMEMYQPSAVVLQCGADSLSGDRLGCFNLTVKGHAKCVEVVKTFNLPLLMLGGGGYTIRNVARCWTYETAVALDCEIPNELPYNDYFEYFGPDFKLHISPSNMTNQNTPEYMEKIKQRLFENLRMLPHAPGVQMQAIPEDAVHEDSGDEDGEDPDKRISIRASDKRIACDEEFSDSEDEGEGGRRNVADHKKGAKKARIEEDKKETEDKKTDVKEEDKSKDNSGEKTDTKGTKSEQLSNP

[7] = target: Histone deacetylase 1 (Homo sapiens) (UniProt Q13547); assay: Inhibition of full-length recombinant HDAC1 (unknown origin) expressed in baculovirus infected Sf9 insect cells measured every 5 mins by fluorescence assay
Histone deacetylase 1 (Homo sapiens), sequence (Q13547 whole entry): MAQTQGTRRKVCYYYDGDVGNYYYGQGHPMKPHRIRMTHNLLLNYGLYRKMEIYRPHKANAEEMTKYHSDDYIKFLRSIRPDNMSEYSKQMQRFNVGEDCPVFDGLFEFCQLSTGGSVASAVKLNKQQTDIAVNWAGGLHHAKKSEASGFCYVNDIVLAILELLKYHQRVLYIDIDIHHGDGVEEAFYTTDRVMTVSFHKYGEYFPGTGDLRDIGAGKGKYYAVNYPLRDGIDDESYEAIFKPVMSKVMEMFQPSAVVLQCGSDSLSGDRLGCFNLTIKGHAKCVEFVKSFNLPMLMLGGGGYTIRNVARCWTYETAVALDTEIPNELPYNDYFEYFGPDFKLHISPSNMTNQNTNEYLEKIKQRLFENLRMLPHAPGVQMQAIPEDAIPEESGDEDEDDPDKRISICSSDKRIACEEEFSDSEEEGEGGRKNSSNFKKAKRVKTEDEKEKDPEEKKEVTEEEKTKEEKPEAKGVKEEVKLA

[8] = target: Histone deacetylase 1 (Homo sapiens) (UniProt Q13547); assay: Inhibition of full-length recombinant HDAC1 (unknown origin) expressed in baculovirus infected Sf9 insect cells preincubated for 16 hrs measured every 5 mins by fluorescence assay
[9] = target: T3, Histone deacetylase (Homo sapiens) (UniProt Q13547+O15379+Q9UBN7+Q92769+Q9UQL6+Q8WUI4+Q9BY41+Q96DB2+P56524+Q9UKV0+Q969S8); assay: Inhibition of HDAC in human HCT116 cells assessed as reduction in acetyl-histone-H3 levels at 10 uM after 24 hrs by Western blot analysis relative to control; format: cell-based
In short: (§1)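 HCT116 cells were treated 24 h at 10 µM, with DMSO vehicle as control. Total lysates (protein by Bradford against a BSA standard, ~30 µg loaded) were run on 15% SDS-PAGE under reducing conditions and transferred to nitrocellulose. Membranes were blocked in 5% milk, then probed with anti-acetyl-histone H3 or H4, with GAPDH as loading control. Detection by HRP secondary and ECL. Three experiments.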

[10] = target: T3, Histone deacetylase (Homo sapiens); assay: Inhibition of HDAC in human HCT116 cells assessed as reduction in acetyl-histone-H4 levels at 10 uM after 24 hrs by Western blot analysis relative to control; format: cell-based; in short: as §1
[11] = target: T4, Histone deacetylase 3/Nuclear receptor corepressor 2 (HDAC3/NCoR2) (Homo sapiens) (UniProt O15379+Q9Y618); assay: Inhibition of human full length C-terminal His-tagged HDAC3/N-terminal GST-tagged human NCOR2 (395 to 489 residues) co-expressed in baculovirus infected Sf9 insect cells measured every 5 mins by fluorescence assay
[12] = target: T4, Histone deacetylase 3/Nuclear receptor corepressor 2 (HDAC3/NCoR2) (Homo sapiens); assay: Inhibition of human full length C-terminal His-tagged HDAC3/N-terminal GST-tagged human NCOR2 (395 to 489 residues) co-expressed in baculovirus infected Sf9 insect cells preincubated for 16 hrs measured every 5 mins by fluorescence assay

| pIC50 (HCT-116 [1]) | pIC50 (HCT-116 [2]) | pIC50 (HCT-116 [3]) | SMILES | further results |
| --- | --- | --- | --- | --- |
| < 4.30 | 6.32 | 5.30 to 6.00 | CCOC(=O)NCCCC(=O)NCCc1cccc(O)c1 | inhibition [4]: inactive; inhibition [5]: inactive; inhibition [6]: inactive; inhibition [7]: inactive; inhibition [8]: inactive; inhibition [9]: inactive; inhibition [10]: inactive; inhibition [11]: inactive; inhibition [12]: inactive |
| < 4.30 | 6.08 | 5.00 to 5.30 | CCOC(=O)NCCCC(=O)NCCc1cccc(F)c1 | – |
| < 4.30 | – | – | O=C(CCCNC(=O)C(=O)O)NCCCc1ccccc1 | – |
| < 4.30 | < 4.30 | < 4.30 | CCOC(=O)NCCCC(=O)NCCCc1ccccc1 | – |
| < 4.30 | < 4.30 | < 4.30 | CCOC(=O)NCCCC(=O)NCCc1ccccc1 | inhibition [4]: inactive; inhibition [5]: inactive; inhibition [6]: inactive; inhibition [7]: inactive; inhibition [8]: inactive; inhibition [11]: inactive; inhibition [12]: inactive |
| < 4.30 | < 4.30 | – | O=C(CCCNC(=O)C(=O)O)NCCc1ccccc1 | – |
| < 4.30 | – | 6.21 | CCOC(=O)NCCCC(=O)NCc1ccccc1 | – |

Further lines, the compound ahead of its results:

| SMILES | pIC50 (HCT-116 [1]) | pIC50 (HCT-116 [2]) | pIC50 (HCT-116 [3]) | further results |
| --- | --- | --- | --- | --- |
| O=C(CCCNC(=O)C(=O)O)NCCc1c[nH]c2ccccc12 | > 4.30 | – | – | – |
| O=C(CCCNC(=O)C(=O)O)Nc1ccccc1 | 6.09 | < 4.30 | – | inhibition [9]: inactive; inhibition [10]: inactive |
| O=C(CCCNC(=O)C(=O)O)NCCc1cccc(O)c1 | < 4.30 | < 4.30 | – | – |
| O=C(CCCNC(=O)C(=O)O)NCCc1cccc(F)c1 | < 4.30 | – | – | – |
